{
  "source": "paper PMC5443258",
  "about": "(Cancer cell, 2017)",
  "key": {"[1]": {"target": "T1, ERG protein in RWPE1-ERG cells (Homo sapiens, UniProt P11308)", "T1 sequence (P11308 33-479 limits assumed)": "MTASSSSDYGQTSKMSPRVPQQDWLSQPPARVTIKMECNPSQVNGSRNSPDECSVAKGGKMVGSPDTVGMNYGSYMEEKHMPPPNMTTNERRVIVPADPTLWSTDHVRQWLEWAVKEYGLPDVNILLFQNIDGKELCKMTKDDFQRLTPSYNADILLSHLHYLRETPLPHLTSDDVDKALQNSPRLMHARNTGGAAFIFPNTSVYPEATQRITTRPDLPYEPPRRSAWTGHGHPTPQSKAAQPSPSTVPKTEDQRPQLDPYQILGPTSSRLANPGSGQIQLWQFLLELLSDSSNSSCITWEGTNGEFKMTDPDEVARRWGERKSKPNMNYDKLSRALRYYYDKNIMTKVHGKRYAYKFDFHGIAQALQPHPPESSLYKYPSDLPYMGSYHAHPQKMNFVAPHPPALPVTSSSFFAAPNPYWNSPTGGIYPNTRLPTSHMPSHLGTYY", "experiment": "Immunoblot of ERG protein in RWPE1-ERG cells", "type": "cell-based", "conditions": "even at 5 μM concentration"}, "[2]": {"target": "T2, ERG protein in VCaP cells (Homo sapiens, UniProt P11308)", "T2 sequence (P11308 33-479 limits assumed)": "T1 sequence (P11308 33-479 limits assumed)", "experiment": "Cellular thermal shift assay", "type": "cell-based", "conditions": "50°C, 3 hours treatment"}, "VCaP cells": {"system": "VCaP cells", "set-up": "species or system chicken", "conditions": "in vivo, 25 mg/kg"}, "[3]": {"target": "T2, ERG protein in VCaP cells", "type": "cell-based"}, "[4]": {"target": "T3, ERG protein in HUVEC cells (Homo sapiens, UniProt P11308)", "T3 sequence (P11308 1-479)": "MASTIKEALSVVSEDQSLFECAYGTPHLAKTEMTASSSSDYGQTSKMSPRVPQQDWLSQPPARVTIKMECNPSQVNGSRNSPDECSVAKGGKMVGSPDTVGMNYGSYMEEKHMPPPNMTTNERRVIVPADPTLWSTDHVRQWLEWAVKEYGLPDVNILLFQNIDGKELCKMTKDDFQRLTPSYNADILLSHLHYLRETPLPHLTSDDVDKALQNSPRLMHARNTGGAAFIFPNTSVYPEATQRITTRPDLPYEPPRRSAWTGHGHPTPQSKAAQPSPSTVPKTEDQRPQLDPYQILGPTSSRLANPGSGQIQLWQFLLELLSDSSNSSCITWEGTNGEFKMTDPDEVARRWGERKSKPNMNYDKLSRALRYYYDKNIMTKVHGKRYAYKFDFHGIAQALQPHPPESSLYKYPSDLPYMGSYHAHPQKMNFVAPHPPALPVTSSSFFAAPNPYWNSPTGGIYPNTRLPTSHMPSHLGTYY", "experiment": "Cellular thermal shift assay", "type": "cell-based"}, "VCaP xenografts": {"system": "VCaP xenografts", "experiment": "VCaP xenograft mouse model", "type": "in vivo, mice", "conditions": "25 mg/kg, IP-Western blot, compared to mutant peptide", "outline": "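Mice carried VCaP xenografts staged for three weeks, with 10 per group. Test compound or mutant control peptide was given IP at 25 mg/kg daily. Tumors were collected 24 h after the final dose and lysed in MOPS pH 7.0 buffer with phosphatase and protease inhibitors. For IP-Western, 0.5–1.0 mg lysate was precleared, incubated with 2 μg anti-ERG at 4°C for 4 h, then with protein A/G beads overnight, and immunoblotted.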"}, "[5]": {"system": "ERG recruitment to chromatin", "experiment": "ChIP and ChIP-seq in VCaP cells", "type": "cell-based", "outline": "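VCaP cells were exposed to 50 μM test compound or mutant control peptide for 12 h. Cells were cross-linked in 1% formaldehyde for 10 min, quenched with glycine, and sonicated to ~200 bp fragments. Chromatin from 5×10^6 cells was incubated with antibody overnight at 4°C, and crosslinks were reversed at 67°C for 4–5 h. ChIP-seq ERG signal was normalized and taken at summits of 4th-quartile peaks (mutant-control sample), ±400 bp.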"}, "[6]": {"target": "T4, ERG protein in PC3-ERG cells (Homo sapiens, UniProt P11308)", "T4 sequence (P11308 1-479)": "T3 sequence (P11308 1-479)", "experiment": "Immunoblot of ERG protein in PC3-ERG cells", "type": "cell-based", "conditions": "even at 5 μM concentration"}, "ERG protein": {"target": "T5, ERG protein (Homo sapiens, UniProt P11308)", "T5 sequence (P11308 1-479)": "T3 sequence (P11308 1-479)", "experiment": "Biolayer interferometry"}, "ERG:DNA-PKcs interaction": {"target": "T6, ERG:DNA-PKcs interaction (Homo sapiens, UniProt P11308)", "T6 sequence (P11308 33-479 limits assumed)": "T1 sequence (P11308 33-479 limits assumed)", "experiment": "Co-immunoprecipitation from VCaP xenograft tumors after single dose", "type": "in vivo, mice", "conditions": "single 25 mg/kg dose IP, three and six hours post injection, co-IP immunoblot"}, "ERG:EBS DNA interaction": {"target": "ERG:EBS DNA interaction (Homo sapiens, UniProt P11308)"}, "ERG:AR interaction": {"target": "T7, ERG:AR interaction (Homo sapiens, UniProt P11308)", "T7 sequence (P11308 1-479)": "T3 sequence (P11308 1-479)", "experiment": "In vitro peptide competitive pull-down, ERG:AR", "type": "biochemical", "conditions": "cell-free, Halo-ERG and GST-AR, increasing peptide concentrations, immunoblot"}, "ERG_Y373A": {"target": "ERG_Y373A (Homo sapiens, UniProt P11308, Y373A)", "experiment": "biochemical"}},
  "note": "Where a SMILES comes first, the peptide text is derived from it. Where no end group is shown, it is not given here. [ ]: non-standard residue; d: D form.",
  "data": [
    {"compound": "CC(C)C[C@@H](NC(=O)[C@H]1CCCN1C(=O)[C@H]1CCCN1C(=O)[C@@H](Cc1ccc(O)cc1)NC(=O)[C@@H](CC(C)C)NC(=O)[C@@H](Cc1ccccc1)NC(=O)[C@H](N)[C@H](C)O)C(=O)O", "note": "[RI-EIP1] (H-[dT][dF][dL][dY][dP][dP][dL]-OH)", "values": [
      {"measurement": "effect on ERG protein in RWPE1-ERG cells", "setting": "[1]", "value": "destabilized"},
      {"measurement": "solubility of ERG protein, isothermal dose-response", "setting": "[2]", "value": "increased in a dose-dependent fashion"},
      {"measurement": "ERG-mediated invasion in CAM", "setting": "VCaP cells", "value": "blocked"},
      {"measurement": "ERG protein half-life in the presence of cycloheximide", "setting": "[3]", "value": "significantly shortened"},
      {"measurement": "thermal shift of soluble ERG protein in HUVEC cells (CETSA)", "setting": "[4]", "value": "no clear thermal shift"},
      {"measurement": "ERG protein in VCaP xenograft tumors after 18 days treatment", "setting": "VCaP xenografts", "value": "degradation of ERG protein"},
      {"measurement": "average ERG ChIP-seq signal for 4th quartile peaks", "setting": "[5]; 50 μM, 12 hours, compared to mutant peptide", "value": "markedly reduced"},
      {"measurement": "ERG and DNA-PKcs enrichment at ERG-regulated genomic loci (ChIP)", "setting": "[5]; 12 hours treatment", "value": "inhibited"},
      {"measurement": "effect on ERG protein in PC3-ERG cells", "setting": "[6]", "value": "destabilized"},
      {"measurement": "Kd", "setting": "ERG protein", "value": 0.94, "unit": "µM"},
      {"measurement": "ERG:DNA-PKcs interaction in xenograft tumors", "setting": "ERG:DNA-PKcs interaction", "value": "blocked"}
    ]},
    {"compound": "CC(C)C[C@@H](NC(=O)[C@@H](CO)NC(=O)[C@@H](Cc1ccccc1)NC(=O)CNC(=O)[C@@H](CO)NC(=O)[C@@H](CC(C)C)NC(=O)[C@H]1CCCN1)C(=O)O", "note": "[RI-EIP2] (H-[dP][dL][dS]G[dF][dS][dL]-OH)", "values": [
      {"measurement": "effect on ERG protein in RWPE1-ERG cells", "setting": "[1]", "value": "destabilized"},
      {"measurement": "effect on ERG protein in PC3-ERG cells", "setting": "[6]", "value": "destabilized"},
      {"measurement": "Kd", "setting": "ERG protein", "value": 1.28, "unit": "µM"}
    ]},
    {"compound": "LPPYLFT [EIP1]", "values": [
      {"measurement": "disruption of ERG:EBS DNA interaction", "setting": "ERG:EBS DNA interaction", "value": "effectively disrupted"},
      {"measurement": "disruption of direct ERG:AR interaction", "setting": "ERG:AR interaction", "value": "disrupted"},
      {"measurement": "Kd", "setting": "ERG_Y373A", "value": "> 100", "unit": "µM"},
      {"measurement": "Kd", "setting": "ERG protein", "value": 0.6, "unit": "µM"}
    ]},
    {"compound": "LSFGSLP [EIP2]", "values": [
      {"measurement": "disruption of direct ERG:AR interaction", "setting": "ERG:AR interaction", "value": "disrupted"},
      {"measurement": "Kd", "setting": "ERG protein", "value": 1.8, "unit": "µM"}
    ]}
  ]
}
